Test results published in PMC4142138 (European Journal of Drug Metabolism and Pharmacokinetics, 2014).
Values after ≈ are worked out from the molar mass of the structure shown.

Legend:
CXCR2 = conditions: read-out: IC50 for CXCL8 binding; ref GSK, data on file; cited from earlier work
[1] = In vitro pH solubility profile in Britton–Robinson buffer; type: physicochemical; conditions: pH 6, aqueous buffer, thermodynamic from solid
Summary of the method: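 Excess solid added to Britton–Robinson buffer at the set pH in a vial, rolled 4 h at ambient temperature. A sample was filtered by centrifugation through a 0.45 μm PVDF membrane. The clear filtrate was assayed by gradient reversed-phase HPLC on C18 (water/acetonitrile, 0.05 % TFA) with UV detection at 220 nm.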

[2] = type: in vivo; conditions: human, whole blood, po, 50 mg
healthy elderly subjects = test: Safety and tolerability; type: in vivo, human; conditions: whole study
Summary of the method: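 Healthy elderly (65–80 y) male or non-childbearing female volunteers in a single-centre randomised crossover study; 20 subjects through 4 treatment periods. Each period had omeprazole 20 mg QD for 5 days and a single oral 50 mg test compound dose (fed or fasted), with washout ≥3 days. AEs, vital signs, ECGs, clinical chemistry, haematology, urinalysis and physical examination were summarised by treatment.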

[3] = all treatment periods, 20 subjects

## Cc1c(F)cccc1NC(=O)Nc1ccc(Cl)c(S(=O)(=O)[C@H]2CCCNC2)c1O [danirixin, Danirixin]
CXCR2
  IC50: […]
[1]
  solubility at 4 h: 3 µg/mL (≈ 6.79 µM)
[2]
  half-life: 7 to 9 h
Healthy elderly subjects
  serious AEs: no serious AEs
Healthy elderly subjects; [3]
  subjects reporting AEs during the study: 45%
  subjects reporting headaches during the study: 20%
